Calls of active or inactive are those of the source. No cut-off for these calls is given here.
Legend:
[1] = tested on: MDA-MB-231; experiment: Induction of apoptosis in human MDA-MB-231 cells assessed as necrotic cells at 2.5 microM after 24 hrs by Annexin-V/PI staining based flow cytometry (Rvb= 1.22%); assay type: functional
[2] = tested on: MDA-MB-231; experiment: Induction of apoptosis in human MDA-MB-231 cells assessed as necrotic cells at 1.25 microM after 24 hrs by Annexin-V/PI staining based flow cytometry (Rvb= 1.22%); assay type: functional
[3] = tested on: MDA-MB-231; experiment: Induction of autophagy in human MDA-MB-231 cells assessed as increase of p-ULK1 expression after 24 hrs by Western blot assay; assay type: functional, cell-based; settings: dose 1.25-5 µM
[4] = tested on: MDA-MB-231; experiment: Induction of apoptosis in human MDA-MB-231 cells assessed as necrotic cells at 5 microM after 24 hrs by Annexin-V/PI staining based flow cytometry (Rvb= 1.22%); assay type: functional
[5] = tested on: MDA-MB-231; experiment: Induction of apoptosis in human MDA-MB-231 cells assessed as early apoptotic cells at 1.25 microM after 24 hrs by Annexin-V/PI staining based flow cytometry (Rvb= 3.14 %); assay type: functional
[6] = tested on: MDA-MB-231; experiment: Induction of apoptosis in human MDA-MB-231 cells assessed as late apoptotic cells at 1.25 microM after 24 hrs by Annexin-V/PI staining based flow cytometry (Rvb= 2.46%); assay type: functional
[7] = tested on: MDA-MB-231; experiment: Inhibition of ATAD2 in human MDA-MB-231 cells by measuring c-myc phosphorylation at 1.25 to 5 uM for 24 hrs by Western blot analysis; assay type: functional, cell-based; settings: dose 1.25-5 µM
Summary of the method: (§1)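 MDA-MB-231 cells treated with 1.25, 2.5 and 5.0 µM for 24 h. Lysates separated on 10–15% SDS-PAGE and blotted to PVDF. c-Myc and p-cMyc detected with HRP/ECL, with β-actin as loading control.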

[8] = tested on: MDA-MB-231; experiment: Induction of autophagy in human MDA-MB-231 cells assessed as increase of LC3-II expression after 24 hrs by Western blot assay; assay type: functional, cell-based; settings: dose 1.25-5 µM
[9] = tested on: MDA-MB-231; experiment: Induction of apoptosis in human MDA-MB-231 cells assessed as increase of Bax expression after 24 hrs by Western blot assay; assay type: functional, cell-based; settings: dose 1.25-5 µM
Summary of the method: (§2)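 MDA-MB-231 cells (DMEM, 10% FBS, 5% CO2) exposed to 1.25, 2.5 or 5 μM for 24 h. Adherent and floating cells lysed in Hepes 50 mM pH 7.4/1% Triton X-100 buffer with phosphatase and protease inhibitors. Equal protein run on 10–15% SDS-PAGE, transferred to PVDF, detected by HRP/ECL. Bands normalised to β-actin, compared with DMSO control by unpaired t-test.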

[10] = tested on: MDA-MB-231; experiment: Induction of apoptosis in human MDA-MB-231 cells assessed as reduction of Bcl-2 expression after 24 hrs by Western blot assay; assay type: functional, cell-based; settings: dose 1.25-5 µM; summary of the method: as §2
[11] = tested on: MDA-MB-231; experiment: Induction of autophagy in human MDA-MB-231 cells assessed as downregulation of mTOR expression at 1.25 to 5 uM for 24 hrs by Western blot assay; assay type: functional, cell-based; settings: dose 1.25-5 µM
Summary of the method: (§3)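 MDA-MB-231 cells treated with 1.25, 2.5 or 5 µM for 24 h. Lysates made in Hepes pH 7.4/Triton X-100 buffer with protease and phosphatase inhibitors, then run on SDS-PAGE, blotted to PVDF and detected by HRP/ECL. p-PI3K and p-mTOR Ser2448 bands normalised to β-actin.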

[12] = tested on: MDA-MB-231; experiment: Induction of apoptosis in human MDA-MB-231 cells assessed as late apoptotic cells at 2.5 microM after 24 hrs by Annexin-V/PI staining based flow cytometry (Rvb= 2.46%); assay type: functional
[13] = tested on: MDA-MB-231; experiment: Induction of autophagy in human MDA-MB-231 cells assessed as downregulation of mTOR at ser2448 residue expression at 1.25 to 5 uM for 24 hrs by Western blot assay; assay type: functional, cell-based; settings: dose 1.25-5 µM; summary of the method: as §3
[14] = tested on: MDA-MB-231; experiment: Induction of apoptosis in human MDA-MB-231 cells assessed as viable cells at 5 microM after 24 hrs by Annexin-V/PI staining based flow cytometry (Rvb= 93.17 %); assay type: functional; settings: read-out: Activity
[15] = tested on: MDA-MB-231; experiment: Induction of apoptosis in human MDA-MB-231 cells assessed as early apoptotic cells at 5 microM after 24 hrs by Annexin-V/PI staining based flow cytometry (Rvb= 3.14 %); assay type: functional
[16] = tested on: MDA-MB-231; experiment: Inhibition of ATAD2 in human MDA-MB-231 cells by measuring c-myc protein level at 1.25 to 5 uM for 24 hrs by Western blot analysis; assay type: functional, cell-based; settings: dose 1.25-5 µM; summary of the method: as §1
[17] = tested on: MDA-MB-231; experiment: Induction of apoptosis in human MDA-MB-231 cells assessed as reduction of cleavage of caspase 3 after 24 hrs by Western blot assay; assay type: functional, cell-based; settings: dose 1.25-5 µM; summary of the method: as §2
[18] = tested on: MDA-MB-231; experiment: Induction of autophagy in human MDA-MB-231 cells assessed as aggregation of LC3 puncta after 24 hrs by immunofluorescence analysis; assay type: functional, cell-based
Summary of the method: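 MDA-MB-231 cells transfected with GFP/mRFP-LC3, then exposed to 2.5 µM for 24 h. LC3 puncta and autophagy ratio scored under a fluorescence microscope.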

[19] = tested on: MDA-MB-231; experiment: Inhibition of ATAD2 in human MDA-MB-231 cells assessed as downregulation of c-myc phosphorylation at 2.5 uM by immuno chemistry analysis; assay type: cell-based
Summary of the method: (§4)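 MDA-MB-231 cells treated at 2.5 µM. Anti-ATAD2 or anti-p-cMyc primary (1:200 in PBS/1% BSA) applied overnight at 4 °C, then fluorescent secondary antibody 1 h at room temperature. Nuclei counterstained with DAPI, green signal imaged.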

[20] = tested on: MDA-MB-231; experiment: Induction of autophagy in human MDA-MB-231 cells assessed as downregulation of PI3K expression at 1.25 to 5 uM for 24 hrs by Western blot assay; assay type: functional, cell-based; settings: dose 1.25-5 µM; summary of the method: as §3
[21] = tested on: MDA-MB-231; experiment: Induction of autophagy in human MDA-MB-231 cells assessed as increase of ULK1 expression after 24 hrs by Western blot assay; assay type: functional, cell-based; settings: dose 1.25-5 µM
[22] = tested on: MDA-MB-231; experiment: Induction of autophagy in human MDA-MB-231 cells assessed as increase of beclin 1 expression after 24 hrs by Western blot assay; assay type: functional, cell-based; settings: dose 1.25-5 µM
[23] = tested on: MDA-MB-231; experiment: Induction of apoptosis in human MDA-MB-231 cells assessed as early apoptotic cells at 2.5 microM after 24 hrs by Annexin-V/PI staining based flow cytometry (Rvb= 3.14 %); assay type: functional
[24] = tested on: MDA-MB-231; experiment: Inhibition of ATAD2 in human MDA-MB-231 cells by measuring reduction in color intensity at 2.5 uM by immuno chemistry analysis; assay type: functional, cell-based; summary of the method: as §4
[25] = tested on: MDA-MB-231; experiment: Induction of autophagy in human MDA-MB-231 cells assessed as downregulation of AKT expression at 1.25 to 5 uM for 24 hrs by Western blot assay; assay type: functional, cell-based; settings: dose 1.25-5 µM
[26] = tested on: MDA-MB-231; experiment: Induction of apoptosis in human MDA-MB-231 cells assessed as late apoptotic cells at 5 microM after 24 hrs by Annexin-V/PI staining based flow cytometry (Rvb= 2.46%); assay type: functional
[27] = tested on: MDA-MB-231; experiment: Induction of apoptosis in human MDA-MB-231 cells assessed as viable cells at 2.5 microM after 24 hrs by Annexin-V/PI staining based flow cytometry (Rvb= 93.17 %); assay type: functional; settings: read-out: Activity
[28] = tested on: MDA-MB-231; experiment: Induction of apoptosis in human MDA-MB-231 cells assessed as reduction of cleavage of caspase 8 after 24 hrs by Western blot assay; assay type: functional, cell-based; settings: dose 1.25-5 µM; summary of the method: as §2
[29] = tested on: MDA-MB-231; experiment: Induction of autophagy in human MDA-MB-231 cells assessed as degradation of SQSTM1/p62 after 24 hrs by Western blot assay; assay type: functional, cell-based; settings: dose 1.25-5 µM
[30] = biological target: T1, ATPase family AAA domain-containing protein 2 (Homo sapiens, UniProt Q6PL18); experiment: Inhibitory activity against ATAD2 (unknown origin) at bromodomain incubated for 180 min by Tr-FRET assay
T1 sequence (Q6PL18 whole entry): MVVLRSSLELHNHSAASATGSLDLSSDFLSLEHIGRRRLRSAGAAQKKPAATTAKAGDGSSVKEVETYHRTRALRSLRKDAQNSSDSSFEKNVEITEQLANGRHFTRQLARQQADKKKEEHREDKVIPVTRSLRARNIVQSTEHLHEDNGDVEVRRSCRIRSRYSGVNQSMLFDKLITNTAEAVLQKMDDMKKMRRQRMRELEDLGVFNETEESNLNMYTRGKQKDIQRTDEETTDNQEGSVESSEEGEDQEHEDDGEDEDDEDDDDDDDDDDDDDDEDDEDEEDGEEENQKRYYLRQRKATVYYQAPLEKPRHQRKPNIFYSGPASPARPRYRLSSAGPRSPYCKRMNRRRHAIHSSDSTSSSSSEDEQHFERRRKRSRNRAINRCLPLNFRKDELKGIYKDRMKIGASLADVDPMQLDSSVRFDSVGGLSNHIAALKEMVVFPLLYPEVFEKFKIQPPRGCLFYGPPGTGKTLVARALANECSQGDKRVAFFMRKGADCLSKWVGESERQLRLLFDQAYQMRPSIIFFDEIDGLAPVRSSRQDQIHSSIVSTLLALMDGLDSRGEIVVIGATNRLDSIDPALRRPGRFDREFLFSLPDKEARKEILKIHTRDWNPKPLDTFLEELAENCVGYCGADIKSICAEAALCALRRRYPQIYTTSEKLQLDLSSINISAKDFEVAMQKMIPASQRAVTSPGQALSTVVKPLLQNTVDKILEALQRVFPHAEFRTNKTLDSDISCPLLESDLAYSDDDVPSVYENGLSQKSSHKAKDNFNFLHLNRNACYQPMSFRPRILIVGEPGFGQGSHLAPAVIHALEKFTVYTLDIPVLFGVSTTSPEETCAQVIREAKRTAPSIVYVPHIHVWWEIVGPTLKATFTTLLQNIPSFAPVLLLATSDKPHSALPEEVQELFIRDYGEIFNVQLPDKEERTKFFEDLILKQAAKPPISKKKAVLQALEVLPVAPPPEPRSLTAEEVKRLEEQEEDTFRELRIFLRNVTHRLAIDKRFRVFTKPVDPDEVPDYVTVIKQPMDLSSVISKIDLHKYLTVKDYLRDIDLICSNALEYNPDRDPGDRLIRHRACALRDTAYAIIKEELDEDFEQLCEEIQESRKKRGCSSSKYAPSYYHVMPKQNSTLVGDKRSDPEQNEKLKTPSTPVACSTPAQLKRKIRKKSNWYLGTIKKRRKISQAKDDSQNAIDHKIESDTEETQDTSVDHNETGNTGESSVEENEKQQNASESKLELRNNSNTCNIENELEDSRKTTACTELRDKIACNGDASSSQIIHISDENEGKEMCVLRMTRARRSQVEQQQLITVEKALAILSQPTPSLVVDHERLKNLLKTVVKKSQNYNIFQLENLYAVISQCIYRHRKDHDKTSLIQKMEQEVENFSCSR
Summary of the method: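 Recombinant ATAD2 bromodomain and BET ligand read by TR-FRET. Compounds diluted in DMSO, then 20-fold in 5% DMSO in reaction buffer; 2 µl added per 20 µl reaction. Incubated 180 min, then acceptor/donor fluorescence ratio read. Each concentration run in duplicate.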

CC1=C(C#N)c2nc(N)c(C#N)c(C)c2/C1=C\c1ccc(-c2cc(C(=O)O)ccc2Cl)o1
Activity [1]: 3.67% | Activity [2]: 1.55% | Activity [3]: Dose-Dependent Effect | Activity [4]: 5.98% | Activity [5]: 5.24% | Activity [6]: 2.89% | Activity [7]: Active | Activity [8]: Active | Activity [9]: Active | Activity [10]: Active | Activity [11]: Active | Activity [12]: 3.92% | Activity [13]: Active | viability at 5 µM [14]: 60.1% | Activity [15]: 23.86% | Activity [16]: Active | Activity [17]: Active | Activity [18]: Active | inhibition [19]: Active | Activity [20]: Active | Activity [21]: Dose-Dependent Effect | Activity [22]: Active | Activity [23]: 7.76% | Activity [24]: Active | Activity [25]: Active | Activity [26]: 10.01% | viability at 2.5 µM [27]: 84.7% | Activity [28]: Active | Activity [29]: Active

COc1cc(Cl)c(C(=O)N[C@H](CN[C@H]2CC[C@@H](N)CC2)Cc2ccc(C#N)cc2)cc1-c1ccc(CN[C@H](C)c2ccc(C)cc2)o1
IC50 [30]: 242 nM
